Data reported in ChEMBL document CHEMBL1145867, “Muraymycins, novel peptidoglycan biosynthesis inhibitors: synthesis and SAR of their analogues” (2003).
Converted amounts (≈) assume the structure as drawn. One block for each compound: values may come before it.

Key:
Candida albicans = test: In vitro antimicrobial activity against Candida albicans […] at 32 ug/ml soluble peptidoglycan; assay type: functional
Enterococcus faecalis [1] = test: In vitro antimicrobial activity 10.7 ug/ml soluble peptidoglycan; assay type: functional
Staphylococcus sp. [2] = test: In vitro antimicrobial activity against CNS GC 4538 at 10.7 ug/ml soluble peptidoglycan; assay type: functional
Staphylococcus sp. [3] = test: In vitro antimicrobial activity against Coagulase-negative staphylococcus GC 4538 at 10.7 ug/ml soluble peptidoglycan; assay type: functional
Staphylococcus aureus [4] = test: In vitro antimicrobial activity against Staphylococcus aureus GC 1131 at 10.7 ug/ml soluble peptidoglycan; assay type: functional
Staphylococcus aureus [5] = test: In vitro antimicrobial activity against Staphylococcus aureus GC 2216 at 10.7 ug/ml soluble peptidoglycan; assay type: functional
Enterococcus faecalis [6] = test: In vitro antimicrobial activity against Enterococcus faecalis GC 4555 at 10.7 ug/ml soluble peptidoglycan; assay type: functional
Staphylococcus sp. [7] = test: In vitro antimicrobial activity against CNS GC 4547 at 10.7 ug/ml soluble peptidoglycan; assay type: functional
Enterococcus faecalis [8] = test: In vitro antimicrobial activity against Enterococcus faecalis GC 842 at 10.7 ug/ml soluble peptidoglycan; assay type: functional
Staphylococcus aureus [9] = test: In vitro antimicrobial activity against Staphylococcus aureus GC 4536 at 10.7 ug/mL soluble peptidoglycan; assay type: functional
Bacteria [10] = test: In vitro antimicrobial activity against gram-negative organisms (10)
Enterococcus faecalis [11] = test: In vitro antimicrobial activity against Enterococcus faecalis GC 2242; assay type: functional
Summary of the method: (§1)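 Broth microdilution per NCCLS guidance. Serial dilutions of each agent in microtiter plates are inoculated with each organism to 10⁵ CFU/mL and incubated 18–22 h at 35 C in ambient air. MIC is the lowest concentration giving complete growth inhibition, judged by the unaided eye.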

Staphylococcus sp. [12] = test: In vitro antimicrobial activity against CNS GC 4538; assay type: functional; details: Staphylococcus sp.; read-out: MIC; summary of the method: as §1
Enterococcus faecalis [13] = test: In vitro antimicrobial activity against Enterococcus faecalis GC 4555; assay type: functional; summary of the method: as §1
Staphylococcus sp. [14] = test: In vitro antimicrobial activity against Coagulase-negative staphylococcus GC 4538; assay type: functional; summary of the method: as §1
Staphylococcus aureus [15] = test: In vitro antimicrobial activity against Staphylococcus aureus GC 1131; assay type: functional; summary of the method: as §1
Staphylococcus aureus [16] = test: In vitro antimicrobial activity against Staphylococcus aureus GC 2216; assay type: functional; summary of the method: as §1
Staphylococcus sp. [17] = test: In vitro antimicrobial activity against CNS GC 4547; assay type: functional; summary of the method: as §1
Enterococcus faecalis [18] = test: In vitro antimicrobial activity against Enterococcus faecalis GC 842; assay type: functional; summary of the method: as §1
Bacteria [19] = test: In vitro antimicrobial activity against gram-negative organisms (10); assay type: functional; summary of the method: as §1
Staphylococcus aureus [20] = test: In vitro antimicrobial activity against Staphylococcus aureus GC 4536; assay type: functional; summary of the method: as §1

MIC (Candida albicans): 32 µg/mL (≈ 30.7 µM)
MIC (Enterococcus faecalis [1]): 64 µg/mL (≈ 61.4 µM)
MIC (Staphylococcus sp. [2]): 128 µg/mL (≈ 123 µM)
MIC (Staphylococcus sp. [3]): 128 µg/mL (≈ 123 µM)
MIC (Staphylococcus aureus [4]): 128 µg/mL (≈ 123 µM)
MIC (Staphylococcus aureus [5]): 128 µg/mL (≈ 123 µM)
MIC (Enterococcus faecalis [6]): 64 µg/mL (≈ 61.4 µM)
MIC (Staphylococcus sp. [7]): 128 µg/mL (≈ 123 µM)
MIC (Enterococcus faecalis [8]): 64 µg/mL (≈ 61.4 µM)
MIC (Staphylococcus aureus [9]): 128 µg/mL (≈ 123 µM)
MIC (Bacteria [10]): 64 µg/mL (≈ 61.4 µM)
Structure (SMILES): COc1ccc(Cn2c(=O)ccn([C@@H]3OC([C@@H](O)[C@H](NCCCNC(=O)[C@H](NC(=O)OCc4ccccc4)C(O)C(C)C)C(=O)OC(C)(C)C)[C@@H](O[Si](C)(C)C(C)(C)C)[C@H]3O[Si](C)(C)C(C)(C)C)c2=O)cc1 (stereo partly specified)

MIC (Enterococcus faecalis [11]): 32 µg/mL (≈ 26.6 µM)
MIC (Staphylococcus sp. [12]): 1 µg/mL (≈ 0.832 µM)
MIC (Enterococcus faecalis [13]): 16 µg/mL (≈ 13.3 µM)
MIC (Staphylococcus sp. [14]): 2 µg/mL (≈ 1.66 µM)
MIC (Staphylococcus aureus [15]): 4 µg/mL (≈ 3.33 µM)
MIC (Staphylococcus aureus [16]): 8 µg/mL (≈ 6.66 µM)
MIC (Staphylococcus sp. [17]): 8 µg/mL (≈ 6.66 µM)
MIC (Enterococcus faecalis [18]): 4 µg/mL (≈ 3.33 µM)
MIC (Bacteria [19]): 8 µg/mL (≈ 6.66 µM)
MIC (Staphylococcus aureus [20]): 4 µg/mL (≈ 3.33 µM)
Structure (SMILES): COC1C(O)[C@@H](OC(C(NCCCNC(=O)[C@H](NC(=O)[C@@H](NC(=O)N[C@H](C(=O)O)C(C)C)C2CCN=C(N)N2)C(OC(=O)CCCCCCCCCCCN(O)C(=N)N)C(C)C)C(=O)O)[C@H]2O[C@@H](n3ccc(=O)[nH]c3=O)[C@H](O)[C@@H]2O)O[C@H]1CN (stereo partly specified)
